Source: ChEMBL document CHEMBL1138494, “Human glucagon receptor antagonists with thiazole cores. A novel series with superior pharmacokinetic properties” (J Med Chem, 2009)

What was measured:
[1] = target: T1, Gastric inhibitory polypeptide receptor (Homo sapiens, UniProt P48546); assay: Displacement of [125I]porcine GIP from human recombinant GIPR receptor expressed in BHK cells by scintillation proximity assay; assay type: cell-based
T1 sequence (P48546 whole entry): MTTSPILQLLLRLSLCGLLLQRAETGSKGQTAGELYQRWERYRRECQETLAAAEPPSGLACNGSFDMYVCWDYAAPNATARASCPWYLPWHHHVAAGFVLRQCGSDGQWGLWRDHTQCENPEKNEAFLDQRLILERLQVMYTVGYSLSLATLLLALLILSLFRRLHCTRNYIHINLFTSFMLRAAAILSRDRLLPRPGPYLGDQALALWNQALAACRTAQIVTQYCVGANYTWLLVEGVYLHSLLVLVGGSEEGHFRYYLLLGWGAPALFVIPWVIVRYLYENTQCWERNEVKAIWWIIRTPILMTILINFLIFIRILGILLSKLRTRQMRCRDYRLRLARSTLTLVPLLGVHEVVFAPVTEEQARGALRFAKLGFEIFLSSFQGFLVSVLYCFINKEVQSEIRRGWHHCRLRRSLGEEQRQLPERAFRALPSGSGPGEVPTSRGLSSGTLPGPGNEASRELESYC

Homo sapiens [2] = species: Homo sapiens; assay: Selectivity for human recombinant glucagon receptor over human GLP1R
Glucagon receptor [3] = target: T2, Glucagon receptor (Homo sapiens, UniProt P47871); assay: Displacement of [125I]porcine glucagon from human recombinant glucagon receptor expressed in BHK cells by scintillation proximity assay; assay type: cell-based
T2 sequence (P47871 whole entry): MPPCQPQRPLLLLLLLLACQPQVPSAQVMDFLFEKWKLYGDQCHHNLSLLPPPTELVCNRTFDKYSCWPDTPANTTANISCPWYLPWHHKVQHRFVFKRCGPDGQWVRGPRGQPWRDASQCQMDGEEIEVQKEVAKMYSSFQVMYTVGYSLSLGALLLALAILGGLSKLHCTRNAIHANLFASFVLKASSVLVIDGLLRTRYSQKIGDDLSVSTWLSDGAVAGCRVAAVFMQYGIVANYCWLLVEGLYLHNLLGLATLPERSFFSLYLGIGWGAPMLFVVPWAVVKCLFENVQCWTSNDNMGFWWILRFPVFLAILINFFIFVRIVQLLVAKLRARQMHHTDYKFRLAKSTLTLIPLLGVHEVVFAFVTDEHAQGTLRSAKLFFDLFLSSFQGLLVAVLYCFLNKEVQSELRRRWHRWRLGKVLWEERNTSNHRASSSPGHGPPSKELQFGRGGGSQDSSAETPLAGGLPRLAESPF

Homo sapiens [4] = species: Homo sapiens; assay: Selectivity ratio of IC50 for human recombinant glucagon receptor to IC50 for human recombinant GIPR
Method in brief: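 Competition binding of compounds to recombinant human glucagon and GIP receptors on BHK cell membranes, run in parallel as a scintillation proximity assay and, for selected compounds, as a membrane filtration assay.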

[5] = target: T1, Gastric inhibitory polypeptide receptor; assay: Binding affinity to human recombinant GIPR expressed in BHK cells by membrane filter assay; assay type: cell-based
Glucagon receptor [6] = target: T2, Glucagon receptor; assay: Binding affinity to human recombinant glucagon receptor expressed in BHK cells by membrane filter assay; assay type: cell-based
[7] = Clearance in fasted Sprague-Dawley rat at 1.66 mg/kg, iv and 3 mg/kg, po; assay type: ADME, organism-based; conditions: in vivo
Method in brief: (§1)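 Rats were dosed intravenously and perorally in separate arms, and plasma concentration-time profiles were obtained. Half-life was taken from the iv arm. Clearance, oral bioavailability, Cmax and Tmax were derived from the profiles.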

[8] = Tmax in fasted Sprague-Dawley rat at 1.6mg/kg, iv and 3 mg/kg, po; assay type: ADME, organism-based; set-up: dose 3 mg/kg, route oral; conditions: in vivo
Method in brief: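 Plasma concentration–time profiles were recorded after separate intravenous and peroral dosing at the per-compound doses listed. T_max is reported in min alongside C_max (ng/mL), intravenous half-life and clearance ((mL/min)/kg).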

[9] = Half life in fasted Sprague-Dawley rat plasma at 1.66 mg/kg, iv by HTLC-MS/MS analysis; assay type: ADME, organism-based; set-up: dose 1.66 mg/kg, route intravenous; method in brief: as §1
[10] = Cmax in fasted Sprague-Dawley rat at 1.66mg/kg, iv and 3 mg/kg, po; assay type: ADME, organism-based; set-up: dose 3 mg/kg, route oral; conditions: in vivo; method in brief: as §1
[11] = Oral bioavailability in fasted Sprague-Dawley rat at 3 mg/kg by HTLC-MS/MS analysis; assay type: ADME, organism-based; conditions: in vivo
Method in brief: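 Separate intravenous and peroral dosing arms per compound, with plasma concentration followed against time. Oral bioavailability (F_po) is reported per compound together with the intravenous half-life and clearance. The dose used for each arm is listed per compound.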

SMILES | IC50 [1] [nM] | fold change (FC) (Homo sapiens [2]) | IC50 (Glucagon receptor [3]) [nM] | fold change (FC) (Homo sapiens [4]) | IC50 [5] [nM] | IC50 (Glucagon receptor [6]) [nM] | clearance [7] [mL/min/kg] | Tmax [8] [h] | half-life [9] [h] | Cmax [10] [ng/mL] | bioavailability [11] [%]
O=C(O)CCNC(=O)c1ccc(CN(c2ccc(SC(F)(F)F)cc2)c2nc(-c3ccc(C(F)(F)F)cc3)cs2)cc1 | 777 | > 50 | 34 | 5 |  |  |  |  |  |  | 
O=C(O)CCNC(=O)c1ccc(CN(c2ccc3c(c2)CCC3)c2nc(-c3ccc(Cl)c(Cl)c3)cs2)cc1 | 638 | > 50 | 99 | 5 |  |  |  |  |  |  | 
O=C(O)CCNC(=O)c1ccc(N(Cc2ccc3c(c2)Cc2ccccc2-3)c2nc(-c3ccc(OC(F)(F)F)cc3)cs2)cc1 | 732 | > 50 | 81 | 5 |  |  | 31 | 1.5 | 0.767 | 82 | 13
CC(C)(C)c1ccc(-c2csc(N(Cc3ccc(C(=O)NCCC(=O)O)cc3)c3ccc(C(C)(C)C)cc3)n2)cc1 | 729 | > 50 | 315 | 5 |  |  |  |  |  |  | 

The next lines start with the values.

IC50 [1] [nM] | fold change (FC) (Homo sapiens [2]) | IC50 (Glucagon receptor [3]) [nM] | fold change (FC) (Homo sapiens [4]) | IC50 [5] [nM] | IC50 (Glucagon receptor [6]) [nM] | clearance [7] [mL/min/kg] | Tmax [8] [h] | half-life [9] [h] | Cmax [10] [ng/mL] | bioavailability [11] [%] | SMILES
584 | > 50 | 131 | 5 |  |  |  |  |  |  |  | Cc1cc(N(Cc2ccc(C(=O)NCCC(=O)O)cc2)c2nc(-c3cc(C(F)(F)F)cc(C(F)(F)F)c3)cs2)ccc1C(C)C
> 1000 | > 50 | 225 | 5 |  |  |  |  |  |  |  | O=C(NC[C@@H](O)C(=O)O)c1ccc(CN(c2ccc3c(c2)CCC3)c2nc(-c3ccc(OC(F)(F)F)cc3)cs2)cc1
555 | > 50 | 93 | 5 | 320 | 34 |  |  |  |  |  | O=C(O)CCNC(=O)c1ccc(N(Cc2ccc3c(c2)Cc2ccccc2-3)c2nc(-c3ccc(Cl)cc3)cs2)cc1
> 1000 | > 50 | 420 | 5 |  |  |  |  |  |  |  | COc1ccccc1-c1csc(N(Cc2ccc(C(=O)NCCC(=O)O)cc2)c2ccc(SC(F)(F)F)cc2)n1
1000 | > 50 | 86 | 5 |  |  |  |  |  |  |  | O=C(O)CCNC(=O)c1ccc(CN(c2ccc(C3=CCCCC3)cc2)c2nc(-c3ccc(Cl)cc3)c(-c3ccccc3)s2)cc1
